Results from ChEMBL document CHEMBL1125755, “Synthesis and structure-activity relationships of benzo[b]thienylallylamine antimycotics” (1991).
Values after ≈ are worked out from the molar mass of the structure shown.

Key:
[1] = tested on: Candida albicans; assay: Evaluated in vitro for the minimum inhibitory concentration against Candida albicans 124; format: functional
Outline: (§1)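 Yeast tube dilution in malt extract broth (pH 4.8), with compounds in DMSO serially diluted in the medium. Inoculum was blastospores from about 30-h shaken cultures in yeast nitrogen base at 37 °C. Growth was read after 48 h at 30 °C. MIC was the lowest concentration without macroscopically visible growth.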

[2] = tested on: Trichophyton benhamiae; assay: Evaluated in vitro for the minimum inhibitory concentration against Trichophyton mentagrophytes; format: functional, Arthroderma benhamiae
Outline: (§2)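 Dermatophytes were tested in glass tubes of Sabouraud's dextrose broth (pH 6.5) against DMSO-dissolved compounds serially diluted in the medium. Inoculum was taken by spatula from 21-day Kimming agar cultures grown at 30 °C. Incubation was 7 days at 30 °C. MIC was the lowest concentration showing no macroscopic fungal growth.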

[3] = tested on: Aspergillus fumigatus; assay: Evaluated in vitro for the minimum inhibitory concentration against Aspergillus fumigatus.
[4] = tested on: Sporothrix schenckii; assay: Evaluated in vitro for the minimum inhibitory concentration against Sporothrix schenckii.
[5] = tested on: Candida parapsilosis; assay: In vitro minimum inhibitory concentration which is the lowest concentration at which no signs of fungal growth were detected against Candida parapsilosis 39.; format: functional; settings: Lodderomyces parapsilosis; outline: as §1
[6] = tested on: Microsporum canis; assay: Evaluated in vitro for the minimum inhibitory concentration against Microsporum canis.; format: functional; outline: as §2
[7] = tested on: Candida parapsilosis; assay: Evaluated in vitro for the minimum inhibitory concentration against Candida parapsilosis 39.; format: functional; settings: Lodderomyces parapsilosis; outline: as §1
[8] = tested on: Aspergillus fumigatus; assay: In vitro minimum inhibitory concentration which is the lowest concentration at which no signs of fungal growth were detected against Aspergillus fumigatus.
[9] = tested on: Trichophyton benhamiae; assay: In vitro minimum inhibitory concentration which is the lowest concentration at which no signs of fungal growth were detected against Trichophyton mentagrophytes.; format: functional, Arthroderma benhamiae; outline: as §2
[10] = tested on: Sporothrix schenckii; assay: In vitro minimum inhibitory concentration which is the lowest concentration at which no signs of fungal growth were detected against Sporothrix schenckii
[11] = tested on: Microsporum canis; assay: In vitro minimum inhibitory concentration which is the lowest concentration at which no signs of fungal growth were detected against Microsporum canis.; format: functional; outline: as §2
[12] = tested on: Candida albicans; assay: In vitro minimum inhibitory concentration which is the lowest concentration at which no signs of fungal growth were detected against Candida albicans 124; format: functional; outline: as §1
[13] = tested on: Aspergillus fumigatus; assay: In vitro minimum inhibitory concentration which is the lowest concentration at which no signs of fungal growth were detected against Aspergillus fumigatus
[14] = tested on: Sporothrix schenckii; assay: In vitro minimum inhibitory concentration at which no signs of fungal growth were detected against laboratory adapted strains of Sporotrix schenck ii.; format: functional
Outline: (§3)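 Sabouraud's dextrose broth (pH 6.5) in glass tubes; compounds dissolved in DMSO and serially diluted with medium. Incubated at 30 °C and read after 7 days. MIC is the lowest concentration with no macroscopically visible fungal growth.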

[15] = tested on: Candida parapsilosis; assay: In vitro minimum inhibitory concentration at which no signs of fungal growth were detected against laboratory adapted strains of Candida parapsilosis.; format: functional; settings: Lodderomyces parapsilosis
Outline: (§4)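 Yeast blastospores taken from shaken cultures about 30 h old, grown at 37 °C in yeast nitrogen base. Tube dilution used malt extract broth (pH 4.8); compounds were dissolved in DMSO and serially diluted in medium. Incubated at 30 °C and read after 48 h. MIC is the lowest concentration with no macroscopic growth.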

[16] = tested on: Nakaseomyces glabratus; assay: In vitro minimum inhibitory concentration at which no signs of fungal growth were detected against laboratory adapted strains of Torulopsis glabrata.; format: functional; outline: as §4
[17] = tested on: Aspergillus niger; assay: In vitro minimum inhibitory concentration at which no signs of fungal growth were detected against laboratory adapted strains of Aspergillus niger.; format: functional
Outline: (§5)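 Inoculum of filamentous fungi harvested from 21-day-old Kimming agar cultures grown at 30 °C. Broth dilution in glass tubes with Sabouraud's dextrose broth (pH 6.5); compounds dissolved in DMSO and serially diluted in medium. Incubation at 30 °C, read after 72 h. MIC taken as the lowest concentration with no macroscopically visible growth.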

[18] = tested on: Aspergillus fumigatus; assay: In vitro minimum inhibitory concentration at which no signs of fungal growth were detected against laboratory adapted strains of Aspergillus fumigatus.; format: functional; outline: as §5
[19] = tested on: Scopulariopsis brevicaulis; assay: In vitro minimum inhibitory concentration at which no signs of fungal growth were detected against laboratory adapted strains of Scopulariopsis brevicaulis.; format: functional
Outline: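 Inoculum of this mould harvested from 21-day-old Kimming agar cultures grown at 30 °C. Compounds dissolved in DMSO and serially diluted in broth in glass tubes. Incubated at 30 °C and read after 72 h. MIC is the lowest concentration with no macroscopically detectable growth.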

[20] = tested on: Arthrodermataceae; assay: In vitro minimum inhibitory concentration at which no signs of fungal growth were detected against clinical isolated strains of dermatophytes.; format: functional; outline: as §2
[21] = tested on: Candida albicans; assay: In vitro minimum inhibitory concentration at which no signs of fungal growth were detected against clinical isolated strains of Candida albicans.; format: functional; outline: as §1
[22] = tested on: Arthrodermataceae; assay: In vitro minimum inhibitory concentration at which no signs of fungal growth were detected against laboratory adapted strains of dermatophytes.; format: functional; outline: as §3
[23] = tested on: Candida albicans; assay: In vitro minimum inhibitory concentration at which no signs of fungal growth were detected against laboratory adapted strains of Candida albicans.; format: functional; outline: as §4
[24] = tested on: Candida albicans; assay: In vitro minimum inhibitory concentration at which no signs of fungal growth were detected against clinically isolated strains of Candida albicans.; format: functional; outline: as §1
[25] = tested on: Nakaseomyces glabratus; assay: In vitro minimum inhibitory concentration at which no signs of fungal growth were detected against laboratory adapted strains of Torulopsis glabrata; format: functional; outline: as §4
[26] = tested on: Arthrodermataceae; assay: In vitro minimum inhibitory concentration at which no signs of fungal growth were detected against clinically isolated strains of dermatophytes.; format: functional; outline: as §2
[27] = tested on: Sporothrix schenckii; assay: In vitro minimum inhibitory concentration at which no signs of fungal growth were detected against laboratory adapted strains of Sporothrix schenck ii; format: functional; outline: as §3

SMILES	MIC [1]	MIC [2]	MIC [3]	MIC [4]	MIC [6]	MIC [7]	also measured
CN(C/C=C/C#CC(C)(C)C)Cc1cccc2cc(F)sc12.Cl	25 µg/mL	0.006 µg/mL	0.05 µg/mL	3.13 µg/mL	0.01 µg/mL	–	MIC [5]: 6.25 µg/mL
CN(C/C=C/C#CC(C)(C)C)Cc1cccc2c(F)csc12.Cl	0.8 µg/mL	0.0008 µg/mL	0.1 µg/mL	0.05 µg/mL	0.0015 µg/mL	0.1 µg/mL	–
CN(C/C=C/C#CC(C)(C)C)Cc1ccc2sccc2c1	200 µg/mL (≈ 672 µM)	0.4 µg/mL (≈ 1.34 µM)	1.56 µg/mL (≈ 5.24 µM)	> 200 µg/mL	1.56 µg/mL (≈ 5.24 µM)	100 µg/mL (≈ 336 µM)	–
CN(C/C=C/C#CC(C)(C)C)Cc1cc(Cl)cc2ccsc12.Cl	> 200 µg/mL	0.05 µg/mL	3.13 µg/mL	> 200 µg/mL	0.1 µg/mL	0.2 µg/mL	–
CN(C/C=C/C#CC(C)(C)C)Cc1csc2c(Cl)cccc12.Cl	25 µg/mL	0.02 µg/mL	0.8 µg/mL	> 100 µg/mL	0.05 µg/mL	1.56 µg/mL	–
CN(C/C=C/C#CC(C)(C)C)Cc1cccc2c(Br)csc12.Cl	–	–	–	–	–	–	MIC [8]: 0.8 µg/mL; MIC [9]: 0.006 µg/mL; MIC [10]: 0.4 µg/mL; MIC [5]: 0.2 µg/mL; MIC [11]: 0.006 µg/mL; MIC [12]: 0.8 µg/mL
CN(C/C=C/C#CC(C)(C)C)Cc1cc2ccccc2s1	> 200 µg/mL	> 100 µg/mL	–	> 100 µg/mL	> 100 µg/mL	> 200 µg/mL	–
CN(C/C=C/C#CC(C)(C)C)Cc1csc2ccc(Cl)cc12	12.5 µg/mL (≈ 37.7 µM)	0.006 µg/mL (≈ 0.0181 µM)	–	3.13 µg/mL (≈ 9.43 µM)	0.006 µg/mL (≈ 0.0181 µM)	0.4 µg/mL (≈ 1.21 µM)	MIC [13]: 0.4 µg/mL (≈ 1.21 µM)
CN(C/C=C/C#CC(C)(C)C)Cc1cccc2c(C=O)csc12	–	–	–	–	–	–	MIC [8]: 0.4 µg/mL (≈ 1.23 µM); MIC [9]: 0.05 µg/mL (≈ 0.154 µM); MIC [10]: 1.56 µg/mL (≈ 4.79 µM); MIC [5]: 0.4 µg/mL (≈ 1.23 µM); MIC [11]: 0.02 µg/mL (≈ 0.0614 µM); MIC [12]: 6.25 µg/mL (≈ 19.2 µM)
CN(C/C=C/C#CC(C)(C)C)Cc1cccc2c(Cl)csc12.Cl	0.8 µg/mL	0.0015 µg/mL	0.2 µg/mL	0.1 µg/mL	0.003 µg/mL	0.1 µg/mL	MIC [14]: 0.1 µg/mL; MIC [15]: 0.02 µg/mL; MIC [16]: > 100 µg/mL; MIC [17]: 0.02 µg/mL; MIC [18]: 0.05 µg/mL; MIC [19]: 0.05 µg/mL; MIC [20]: 0.02 µg/mL; MIC [21]: 3.13 µg/mL; MIC [22]: 0.003 µg/mL; MIC [23]: 0.4 µg/mL
CN(C/C=C/C#CC(C)(C)C)Cc1csc2ccccc12.Cl	100 µg/mL	0.01 µg/mL	0.8 µg/mL	3.13 µg/mL	0.02 µg/mL	3.13 µg/mL	–
Cc1csc2c(CN(C)C/C=C/C#CC(C)(C)C)cccc12.Cl	3.13 µg/mL	0.006 µg/mL	0.4 µg/mL	0.1 µg/mL	0.006 µg/mL	0.4 µg/mL	–
CN(C/C=C/C#CC(C)(C)C)Cc1cccc2c(C#N)csc12.Cl	–	–	–	–	–	–	MIC [8]: 3.13 µg/mL; MIC [9]: 0.02 µg/mL; MIC [10]: 0.4 µg/mL; MIC [5]: 0.2 µg/mL; MIC [11]: 0.01 µg/mL; MIC [12]: 3.13 µg/mL
CN(C/C=C/C#CC(C)(C)C)Cc1ccc(Cl)c2ccsc12.Cl	100 µg/mL	0.1 µg/mL	> 200 µg/mL	> 200 µg/mL	0.4 µg/mL	0.8 µg/mL	–
CN(C/C=C/C#CC(C)(C)C)Cc1cccc2scc(Cl)c12.Cl	50 µg/mL	0.05 µg/mL	0.8 µg/mL	25 µg/mL	0.1 µg/mL	6.25 µg/mL	–
CSc1csc2c(CN(C)C/C=C/C#CC(C)(C)C)cccc12.Cl	6.25 µg/mL	0.02 µg/mL	6.25 µg/mL	> 200 µg/mL	0.1 µg/mL	0.8 µg/mL	–
CN(C/C=C/C#CC(C)(C)C)Cc1cccc2sccc12.Cl	50 µg/mL	0.006 µg/mL	0.4 µg/mL	0.8 µg/mL	0.01 µg/mL	1.56 µg/mL	–
CN(C/C=C/C#CC(C)(C)C)Cc1cccc2ccsc12.Cl	25 µg/mL	0.006 µg/mL	0.2 µg/mL	0.1 µg/mL	0.01 µg/mL	0.8 µg/mL	–
CN(C/C=C/C#CC(C)(C)C)Cc1cccc2c(C(F)(F)F)csc12.Cl	3.13 µg/mL	0.05 µg/mL	12.5 µg/mL	50 µg/mL	0.1 µg/mL	1.56 µg/mL	–
CN(C/C=C/C#CC(C)(C)C)Cc1cccc2ccccc12 [TERBINAFINE]	–	–	–	–	–	–	MIC [15]: 0.8 µg/mL (≈ 2.75 µM); MIC [24]: 100 µg/mL (≈ 343 µM); MIC [17]: 0.02 µg/mL (≈ 0.0686 µM); MIC [25]: > 100 µg/mL; MIC [18]: 1.56 µg/mL (≈ 5.35 µM); MIC [8]: 0.4 µg/mL (≈ 1.37 µM); MIC [9]: 0.003 µg/mL (≈ 0.0103 µM); MIC [19]: 0.8 µg/mL (≈ 2.75 µM); MIC [10]: 0.8 µg/mL (≈ 2.75 µM); MIC [22]: 0.006 µg/mL (≈ 0.0206 µM); MIC [26]: 0.01 µg/mL (≈ 0.0343 µM); MIC [5]: 0.8 µg/mL (≈ 2.75 µM); MIC [11]: 0.006 µg/mL (≈ 0.0206 µM); MIC [12]: 25 µg/mL (≈ 85.8 µM); MIC [23]: 50 µg/mL (≈ 172 µM); MIC [27]: 0.4 µg/mL (≈ 1.37 µM)
CN(C/C=C/C#CC(C)(C)C)Cc1cccc2sc(Cl)cc12.Cl	25 µg/mL	0.006 µg/mL	0.2 µg/mL	6.25 µg/mL	0.006 µg/mL	0.2 µg/mL	–
CN(C/C=C/C#CC(C)(C)C)Cc1c(Cl)sc2ccccc12	> 200 µg/mL	0.1 µg/mL (≈ 0.301 µM)	> 200 µg/mL	> 200 µg/mL	0.1 µg/mL (≈ 0.301 µM)	6.25 µg/mL (≈ 18.8 µM)	–
CN(C/C=C/C#CC(C)(C)C)Cc1cccc2cc(Cl)sc12.Cl	> 100 µg/mL	0.01 µg/mL	> 100 µg/mL	> 100 µg/mL	0.01 µg/mL	0.8 µg/mL	–
